The list is not random: actives were taken first. Their share in the collection is about 2.9%.
Runt-SMMHC FRET: Runt domain-CBFb-SMMHC interaction inhibition. Q01196+Q13951. Cerulean-Runt/Venus-CBFb-SMMHC FRET ratio 530/480, 1 h. inhibition, % at 20 µM. hit rate 0.74% among 220,000. AID 1434;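 active = mean inhibition across duplicate retests at 20 µM reaching about 50%, limit read from the data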;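 note: 0% = DMSO wells and 100% = wells with excess untagged CBFb-SMMHC; inhibitors lower the FRET ratio by blocking Runt binding to CBFb-SMMHC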
Hck-Nef inh: inhibitors of human Hck kinase activated by Nef; Recombinant Hck-YEEI plus Nef, Z-Lyte FRET kinase assay; hit rate 0.68% among 220,000; AID 463187; inhibition, % at 20 µM;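 active = Hck-Nef kinase inhibition above about 50%, limit read from the data; inactive = inhibition below that limit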;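 note: 0% = DMSO with Hck plus Nef and 100% = Hck alone without Nef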
Target sequence (P08631 whole entry, looked up): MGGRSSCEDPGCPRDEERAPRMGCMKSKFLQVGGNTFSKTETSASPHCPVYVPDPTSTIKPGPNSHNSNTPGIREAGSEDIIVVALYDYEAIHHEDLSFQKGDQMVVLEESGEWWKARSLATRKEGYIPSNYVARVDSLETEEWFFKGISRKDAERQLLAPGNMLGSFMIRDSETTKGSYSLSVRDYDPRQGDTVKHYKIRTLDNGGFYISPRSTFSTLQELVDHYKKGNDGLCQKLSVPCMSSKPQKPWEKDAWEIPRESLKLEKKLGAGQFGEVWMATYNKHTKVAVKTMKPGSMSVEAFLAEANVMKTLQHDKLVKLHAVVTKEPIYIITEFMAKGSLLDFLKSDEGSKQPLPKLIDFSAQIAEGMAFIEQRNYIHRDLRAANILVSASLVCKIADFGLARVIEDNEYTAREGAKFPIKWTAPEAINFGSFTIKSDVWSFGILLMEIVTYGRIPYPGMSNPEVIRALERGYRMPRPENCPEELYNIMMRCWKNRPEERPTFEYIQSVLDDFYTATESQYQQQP
RanGTP-Imp inh: disruptors of Ran-importin-beta complex formation – biochemical, FRET, CFP-Ran, YFP-importin-beta, homogeneous, primary screen; inhibition, % (concentration not given with the values); AID 2216; cell-free CFP-Ran/YFP-importin-beta FRET ratio; hit rate 1.1% among 300,000;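 active = more than half of the replicate wells show a fall in the fluorescence ratio signal beyond about 16%, limit read from the data, passing the limit was not always enough; inconclusive = exactly half of the replicate wells pass the set limit; inactive = fewer than half of replicates pass the limit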;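 note: 0% = DMSO wells and 100% = Ran loaded with GDP instead of GTP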
RBBP9 inhibitor: inhibitors of human serine hydrolase RBBP9; recombinant RBBP9, FP-Rh probe fluorescence polarization; AID 1515; inhibition, % at 7.94 µM; hit rate 0.2% among 220,000; O75884;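 active = inhibition above the campaign mean of all tested compounds plus 3 SD, cut at about 14% in these data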;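 note: plate controls were DMSO wells with RBBP9 for no effect and wells lacking RBBP9 protein for full effect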
Target sequence (O75884 whole entry, looked up): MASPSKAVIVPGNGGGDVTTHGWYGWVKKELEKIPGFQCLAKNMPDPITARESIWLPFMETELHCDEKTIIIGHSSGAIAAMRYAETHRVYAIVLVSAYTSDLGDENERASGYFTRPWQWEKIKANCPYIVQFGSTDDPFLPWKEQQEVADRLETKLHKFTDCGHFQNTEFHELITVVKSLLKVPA
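System: RBBP9 protein | Quantity: 2.5 µM RBBP9 dispensing solution, before mixing | Reagent: FP-Rh probe, 375 nM dispensing solution | Timing: Enzyme-compound preincubation 30 min, then probe labeling 45 min, 25 °C | Measured by: Fluorescence polarization | Read-out: % inhibition | Replication: One well per compound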
Runt-CBFb FRET: inhibitors of human RUNX1 Runt domain binding to CBFb; Cerulean-Runt/Venus-CBFb FRET ratio 530/480, 1 h; inhibition, % at 20 µM; hit rate 0.46% among 220,000; AID 1496;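 active = inhibition over about 50% at 20 µM in the single-dose screen, limit read from the data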;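 note: 0% = DMSO wells and 100% = excess unlabeled CBFb competitor control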
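Measured by: fluorescence energy transfer, 422 nm excitation, 530/480 nm emission; Assay system: Cerulean-Runt domain; Medium: Tris pH 7.5 buffer with BSA; Measure: loss of energy transfer signal; Controls: 5 µM unlabeled CBFb as full-inhibition high control; Incubation: protein complex preformed 1 h, compound exposure 1 h, room temperature, dark.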
M18AAP inhibitor: blocks P. falciparum M18 aspartyl aminopeptidase | inhibition, % at 7.35 µM | hit rate 1.2% among 290,000 | recombinant PfM18AAP, H-Glu-NHMec fluorogenic cleavage;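 active = inhibition above the campaign mean inhibition over all tested compounds plus 3 SD, cut at about 28% in these data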;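 note: 0% = plate median of test compound wells and 100% = 2 mM ZnCl2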
* = called active by the depositor; ? = inconclusive; nt = no result shown; + = active, no number.

SMILES	Runt-SMMHC FRET	Hck-Nef inh	RanGTP-Imp inh	RBBP9 inhibitor	Runt-CBFb FRET	M18AAP inhibitor
Cc1ccc2nc3c(cc(C(=O)NCC4CCCO4)n3C)c(=O)n2c1 (stereo unspecified)	88.6*	27.2	nt	-0.4	18.7	-3.6
CC(=O)c1cc2c(cc1N/C(=N/S(=O)(=O)c1ccc(C)cc1)c1ccccc1)OCO2	-0.9	-2.4	23.5*	-9.5	-0.2	-8.6
O=C(NCc1cccnc1)c1ccc2c(c1)N(Cc1ccccc1)CCS2	-6.9	-2.0	4.9	-3.4	-0.2	30.1*
NS(=O)(=O)c1ccc(NC(=S)NCc2cccc(Cl)c2)cc1	-1.5	0.2	0.2	0.7	6.2	-16.2
N=c1c(C(=O)NC2CCCCC2)cc2c(=O)n3ccccc3nc2n1Cc1ccco1	nt	nt	64.6*	nt	nt	-14.5
COC(=O)c1ccc(-c2sc3nc(N4CCOCC4)c4c(c3c2N)CC(C)(C)OC4)o1	-23.8	-8.6	24.1*	-7.6	-1.5	-1.3
O=C1CSC(=S)N1/N=C/C=C/c1ccccc1	-1.2	9.5	-3.5	-14.6	3.1	53.6*
CCc1nnc(NC(=O)CCN2C(=O)C3CCCCC3C2=O)s1 (stereo unspecified)	nt	nt	-1.2	nt	nt	-0.8
N#C/C(=C/c1ccc(F)cc1)S(=O)(=O)c1ccccc1	-4.8	2.4	3.8	-2.7	0.5	-9.5
CCc1cccc(NS(=O)(=O)c2c(C)nc3sc(CC)nn3c2=O)c1	nt	nt	nt	nt	nt	9.3
N#Cc1ccc(NC(=O)Nc2ccc(Cl)cc2)cc1	2.5	0.9	-1.6	-16.2	-0.8	1.6
COc1ccc(CC(=O)N2CCCC2)c(OC)c1	nt	nt	-3.3	nt	nt	8.4
Cc1ccc(S(=O)(=O)N2CCOCC2)cc1NC(=O)c1cc([N+](=O)[O-])ccc1N1CCOCC1	nt	nt	-3.1	nt	nt	nt
COc1ccc(C([O-])=Nc2ccc[n+](-c3nc4ccccc4nc3NS(=O)(=O)c3ccccc3)c2)cc1	-6.3	-5.4	-0.2	-5.9	-6.5	-1.1
c1ccc(CN2CCN(C3=Nc4cccc5cccc3c45)CC2)cc1	-26.0	7.0	-7.2	1.7	-8.5	-0.2
Cc1ccc(S(=O)(=O)NC(=O)c2cc(C)n(CCCN3CCOCC3)c2C)cc1	24.1	1.3	60.0*	-2.2	9.8	-3.2
COc1ccc(CN2CCN(C3CCC3)CC2CCO)cc1C (stereo unspecified)	nt	nt	2.6	nt	nt	-5.5
COc1cc(OC)c(C2CC(=O)N3CN(c4ccc(C)cc4)CSC3=C2C#N)cc1OC (stereo unspecified)	100.8*	1.7	-93.0	2.8	101.3*	31.1*
Cc1cccn2c(=O)c3cc(C(=O)NC4CCCC4)c(=N)n(CC4CCCO4)c3nc12 (stereo unspecified)	nt	nt	191.6*	nt	nt	4.8
COC(=S)Nc1cccc(C(F)(F)F)c1	-6.7	8.6	-0.6	-3.6	-2.1	-1.0
Cn1cc(C(=O)N2CCCC(Nc3ccc(F)cc3)C2)c2ccccc21 (stereo unspecified)	nt	nt	5.5	nt	nt	-0.7
COC(=O)Cn1c(=NC(=O)c2ccc(S(=O)(=O)N3CCc4ccccc4C3)cc2)sc2cc(OC)ccc21	-25.3	4.5	23.1*	-7.5	-34.2	-2.1
CN(C)S(=O)(=O)c1cccc(-c2csc(N/N=C/c3ccco3)n2)c1	-10.8	6.2	-0.8	-2.2	13.9	14.2
COc1ccc(C2c3ccc(O)cc3Oc3ncn(Cc4ccco4)c(=N)c32)cc1 (stereo unspecified)	28.0	18.1	3.1	-7.9	96.6*	8.8
CCN(CC)c1ccc2c(C)c(Cl)c(=O)oc2c1	91.1*	+	107.7*	-0.1	19.7	2.3
SMILES	Runt-SMMHC FRET	Hck-Nef inh	RanGTP-Imp inh	RBBP9 inhibitor	Runt-CBFb FRET	M18AAP inhibitor
Cc1[nH]c2ccccc2c1/C=C/C(=O)c1ccccc1	-36.4	1.8	40.7*	1.9	-30.8	-4.4
COc1ccc(C2(c3ccc(OC)cc3)NC(=O)N(CC(=O)Nc3cc(C)ccc3OC)C2=O)cc1	nt	nt	0.7	nt	nt	3.7
COc1ccccc1Nc1ccc([N+](=O)[O-])cc1N	-7.8	10.6	-4.3	-2.5	2.6	31.1*
Nc1c(C(=O)N2CCOCC2)sc2nc3c(cc12)CCCC3	nt	nt	2.6	nt	nt	30.5*
N#Cc1c(-c2cccnc2)c2c([nH]c1=O)-c1ccccc1OC2	81.6*	130.1*	112.8*	2.4	9.8	0.0
N=c1c(C(=O)NCC2CCCO2)cc2c(=O)n3ccccc3nc2n1Cc1ccc(F)cc1 (stereo unspecified)	nt	nt	178.5*	nt	nt	-10.3
CC(C)CCNC(=O)CN1N=C(c2ccc(Cl)cc2)CCC1=O	nt	nt	-2.0	nt	nt	-5.9
CCOC(=O)Cc1csc(N/N=C\c2ccc(N(C)C)cc2)n1	nt	nt	1.2	nt	nt	38.4*
CC(C)CCNC(=O)CN(C(=O)CCC(=O)Nc1nccs1)c1ccc2c(c1)OCCO2	nt	nt	0.9	nt	nt	-6.0
Cc1ccc(-n2c(C)nc3c(cnn3-c3ccc(F)cc3)c2=O)cc1C	-1.9	1.2	-2.5	-8.9	-4.3	-3.3
CCOC(=O)c1sc(N2C(=O)C(O)=C(C(=O)c3ccco3)C2c2ccccc2)nc1C (stereo unspecified)	nt	4.2	nt	-6.6	nt	19.4
C#CCOc1c(Cl)cc(/C=C2/C(=O)ON=C2C)cc1OC	nt	nt	-1.1	nt	nt	8.5
O=C(c1cc2ccccc2o1)N1CCN(c2ccccn2)CC1	nt	nt	3.0	nt	nt	1.4
CC(C)(C)C(=O)Nc1nnc(SCC(=O)NC2CCCC2)s1	nt	nt	4.5	nt	nt	-13.0
Cc1cc(Oc2ccc(=O)n(C)n2)nc(=S)[nH]1	-2.1	22.9	2.4	3.1	11.3	28.4*
O=C(Cc1ccccc1)Nc1ccc2c(c1)CCC2	-3.4	-2.0	-3.6	0.2	-0.5	3.9
CCOC(=O)Cn1nnnc1C(C(C)C)N(Cc1cccs1)Cc1cc2cc(C)ccc2[nH]c1=O (stereo unspecified)	-7.1	2.7	-4.4	-1.2	-7.3	31.4*
COc1ccc2[nH]c(C(=O)N3CCC(CO)(Cc4cccc(C(F)(F)F)c4)CC3)c(C)c2c1	nt	nt	?	nt	nt	-5.8
O=C(CC1SC(=NCC2CCCO2)NC1=O)Nc1cccc2ccccc12 (stereo unspecified)	0.3	3.0	-2.0	-0.7	80.6*	-17.3
O=C(CN1C(=O)/C(=C\c2ccco2)SC1=S)Nc1ccc(O)cc1C(=O)O	nt	nt	1.8	nt	nt	38.8*
Cn1c2ccccc2c(=O)c2ccc(C#Cc3ccc(N)cc3)cc21	nt	nt	85.5*	nt	nt	7.6
Fc1ccc(-n2c(Cn3nnc4ccccc43)n[nH]c2=S)cc1	-1.5	-13.3	10.9	-3.0	7.5	30.0*
COc1ccccc1-n1cnc2cc(NCc3ccccc3O)ccc21	-0.9	20.1	41.6*	-0.9	4.4	5.5
C#CCOCCOCCOCCNc1nc(N2CCN(C(=O)[C@H](CCCCN)n3cc(C(N)COC(=O)C(F)(F)F)nn3)CC2)nc(N2CCN(C(=O)[C@H](CCCCN)n3cc(C(N)CC(C)C)nn3)CC2)n1 (stereo partly specified)	2.2	27.9	nt	nt	0.9	nt
O=C(NNC(=S)Nc1ccccc1)C1CCCCC1	-0.5	-1.0	178.1*	-5.5	1.4	1.0
O=C(O)c1ccccc1C(=O)N1CCN(Cc2ccc3c(c2)OCO3)CC1	nt	nt	-1.3	nt	nt	28.6*
Cc1ccc(CNC(=O)C2CCC(=O)N(Cc3ccc(Cl)cc3)C2)cc1F (stereo unspecified)	nt	nt	-1.3	nt	nt	-1.9

Source: PubChem (several laboratories)
